For orientation: inhibition means the relative decrease from the control value, in per cent. The IC50 is the concentration at which inhibition is half-maximal.

We go through 15 molecules from ChEMBL document CHEMBL3400077 (Bioorg Med Chem Lett, 2015).

The source made the active and inactive calls. No cut-off for these calls is given here.

Assay [1] deals with T1, Fatty-acid amide hydrolase 1 (Homo sapiens) (UniProt O00519).
T1 sequence (whole entry): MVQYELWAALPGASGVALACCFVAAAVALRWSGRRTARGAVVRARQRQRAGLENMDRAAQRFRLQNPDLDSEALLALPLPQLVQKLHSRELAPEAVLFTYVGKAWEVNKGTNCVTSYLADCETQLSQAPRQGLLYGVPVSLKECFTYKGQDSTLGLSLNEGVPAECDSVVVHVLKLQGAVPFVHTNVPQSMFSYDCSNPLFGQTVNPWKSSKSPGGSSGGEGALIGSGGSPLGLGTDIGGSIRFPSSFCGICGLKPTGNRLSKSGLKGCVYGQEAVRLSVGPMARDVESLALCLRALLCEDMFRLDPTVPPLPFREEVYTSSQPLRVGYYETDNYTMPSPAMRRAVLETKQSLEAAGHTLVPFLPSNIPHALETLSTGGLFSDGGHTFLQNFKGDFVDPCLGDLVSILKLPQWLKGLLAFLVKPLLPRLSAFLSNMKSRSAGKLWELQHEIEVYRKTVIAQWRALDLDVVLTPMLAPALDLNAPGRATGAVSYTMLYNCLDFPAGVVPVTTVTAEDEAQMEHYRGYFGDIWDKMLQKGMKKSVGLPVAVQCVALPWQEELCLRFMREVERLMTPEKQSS
Briefly: Inhibition of human FAAH using [ethanolamine 1-3H] substrate assessed as radioactivity at 10 uM by liquid scintillation counting analysis. Summed up:
(§1)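 Human recombinant enzyme screened at a single test concentration; percent inhibition is the mean of two independent experiments, each run in duplicate.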

Assay [2] addresses T2, Monoglyceride lipase (Homo sapiens, UniProt Q99685).
T2 sequence (Q99685 whole entry): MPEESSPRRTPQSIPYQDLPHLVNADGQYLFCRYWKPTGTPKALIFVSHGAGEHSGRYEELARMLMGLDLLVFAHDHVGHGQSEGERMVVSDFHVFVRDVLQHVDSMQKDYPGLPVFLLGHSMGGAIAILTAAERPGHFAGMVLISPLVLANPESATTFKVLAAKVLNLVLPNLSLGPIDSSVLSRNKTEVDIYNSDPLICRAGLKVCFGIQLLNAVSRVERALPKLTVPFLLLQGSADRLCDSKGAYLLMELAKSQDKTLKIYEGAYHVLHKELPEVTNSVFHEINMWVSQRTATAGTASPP
Briefly: Inhibition of human recombinant MAGL using 2-arachidonoylglycerol substrate assessed as arachidonic acid by HPLC analysis.

Assay [3] has as its target T3, Monoglyceride lipase (Homo sapiens) (UniProt Q99685).
T3 sequence (whole entry): T2 sequence (Q99685 whole entry)
Briefly: Inhibition of human recombinant MAGL using 2-arachidonoylglycerol substrate assessed as arachidonic acid at 10 uM by HPLC analysis. In short, it runs like this:
as §1

Assay [4] has as its target T2, Monoglyceride lipase. Briefly: Reversible inhibition of human recombinant MAGL using 2-arachidonoylglycerol substrate assessed as arachidonic acid after 60 mins by HPLC analysis.
Assay [5] addresses Cannabinoid receptor 2 (Homo sapiens) (UniProt P34972). Briefly: Agonist activity at human cannabinoid CB2 receptor introduced into CHO cells assessed as [35S]GTPgammaS binding relative to control. The format is functional, cell-based. Summed up:
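[35S]GTPγS binding in membranes from CHO cells expressing hCB2R, test compound alone. Read-out is % of basal binding, mean (range), n = 2.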
For orientation: GTPγS is a poorly hydrolysed GTP analogue; its binding reports G protein activation.

The target of assay [6] is Histamine H1 receptor (Cavia porcellus, UniProt P31389). Briefly: Antagonist activity at histamine H1 receptor in guinea pig jejunum assessed as reduction in histamine-induced contractions. As to conditions: read-out: pA2 (converted).
Histamine H1 receptor, sequence (P31389 whole entry): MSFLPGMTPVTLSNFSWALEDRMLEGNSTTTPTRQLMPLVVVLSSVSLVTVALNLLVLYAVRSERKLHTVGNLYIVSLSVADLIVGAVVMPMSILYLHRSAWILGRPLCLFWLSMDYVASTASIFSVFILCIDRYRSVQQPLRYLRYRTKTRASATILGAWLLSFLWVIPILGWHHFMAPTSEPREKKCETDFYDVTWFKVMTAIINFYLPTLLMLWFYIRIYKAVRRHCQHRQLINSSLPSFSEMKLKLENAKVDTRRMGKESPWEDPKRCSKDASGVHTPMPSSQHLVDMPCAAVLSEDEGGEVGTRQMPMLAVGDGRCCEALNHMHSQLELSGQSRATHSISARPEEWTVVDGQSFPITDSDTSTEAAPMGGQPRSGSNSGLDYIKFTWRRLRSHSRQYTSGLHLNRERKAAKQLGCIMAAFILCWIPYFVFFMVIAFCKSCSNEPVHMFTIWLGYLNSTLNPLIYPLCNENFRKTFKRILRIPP
In assay [7] the target is T2, Monoglyceride lipase. Briefly: Reversible inhibition of human recombinant MAGL using 2-arachidonoylglycerol substrate assessed as arachidonic acid after 90 mins by HPLC analysis.
Assay [8] has as its target T4, Monoacylglycerol lipase ABHD6 (Homo sapiens, UniProt Q9BV23).
T4 sequence (Q9BV23 whole entry): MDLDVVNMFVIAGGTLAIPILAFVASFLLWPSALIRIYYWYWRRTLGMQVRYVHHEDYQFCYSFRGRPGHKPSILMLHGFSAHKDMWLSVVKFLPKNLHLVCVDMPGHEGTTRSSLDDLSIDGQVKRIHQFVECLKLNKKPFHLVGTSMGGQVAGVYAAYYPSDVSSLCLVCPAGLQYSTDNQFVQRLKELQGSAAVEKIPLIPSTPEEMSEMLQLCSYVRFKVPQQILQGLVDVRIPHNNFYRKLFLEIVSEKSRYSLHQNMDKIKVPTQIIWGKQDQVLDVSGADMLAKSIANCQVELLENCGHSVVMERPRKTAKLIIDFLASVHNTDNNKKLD
Briefly: Inhibition of human ABHD6 containing pCMV6-AC-hABHD6 transfected into HEK293 cells. The format is cell-based.

In assay [9] the target is T5, Fatty-acid amide hydrolase 1 (Homo sapiens, UniProt O00519).
T5 sequence (O00519 whole entry): T1 sequence (whole entry)
Briefly: Inhibition of human FAAH using [ethanolamine 1-3H] substrate assessed as radioactivity by liquid scintillation counting analysis.

Assay [10] has as its target T2, Monoglyceride lipase. Briefly: Reversible inhibition of human recombinant MAGL using 2-arachidonoylglycerol substrate assessed as arachidonic acid after 30 mins by HPLC analysis.
Assay [11] concerns the target T6, Lysophosphatidylserine lipase ABHD12 (Homo sapiens) (UniProt Q8N2K0).
T6 sequence (whole entry): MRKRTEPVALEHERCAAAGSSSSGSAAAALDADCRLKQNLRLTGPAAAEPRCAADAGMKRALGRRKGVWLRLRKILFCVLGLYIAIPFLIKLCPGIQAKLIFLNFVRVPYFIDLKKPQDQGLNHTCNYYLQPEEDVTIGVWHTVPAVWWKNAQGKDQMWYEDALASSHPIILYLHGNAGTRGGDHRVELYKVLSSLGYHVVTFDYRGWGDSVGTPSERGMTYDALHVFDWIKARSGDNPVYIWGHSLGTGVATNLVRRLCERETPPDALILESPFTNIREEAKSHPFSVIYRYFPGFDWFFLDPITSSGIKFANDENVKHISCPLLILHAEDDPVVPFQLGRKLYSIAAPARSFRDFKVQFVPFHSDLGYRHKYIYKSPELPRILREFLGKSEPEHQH
Briefly: Inhibition of human ABHD12 containing pCMV6-XL4-hABHD12 transfected into HEK293 cells at 10 uM. It counts as cell-based.

The target of assay [12] is Cannabinoid receptor 1 (Rattus norvegicus) (UniProt P20272). Briefly: Antagonist activity at rat cerebellar membrane cannabinoid CB1 receptor assessed as HU210-evoked [35S]GTPgammaS binding response relative to control. The format is functional. On the set-up: scale not given: the % may be the effect or the level left. Summed up: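 [35S]GTPγS binding in rat cerebellar membranes, test compound co-incubated with HU210 agonist. Expressed as % of the HU210-evoked response, mean (range), n = 2.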
Cannabinoid receptor 1 (Rattus norvegicus), sequence (P20272 whole entry): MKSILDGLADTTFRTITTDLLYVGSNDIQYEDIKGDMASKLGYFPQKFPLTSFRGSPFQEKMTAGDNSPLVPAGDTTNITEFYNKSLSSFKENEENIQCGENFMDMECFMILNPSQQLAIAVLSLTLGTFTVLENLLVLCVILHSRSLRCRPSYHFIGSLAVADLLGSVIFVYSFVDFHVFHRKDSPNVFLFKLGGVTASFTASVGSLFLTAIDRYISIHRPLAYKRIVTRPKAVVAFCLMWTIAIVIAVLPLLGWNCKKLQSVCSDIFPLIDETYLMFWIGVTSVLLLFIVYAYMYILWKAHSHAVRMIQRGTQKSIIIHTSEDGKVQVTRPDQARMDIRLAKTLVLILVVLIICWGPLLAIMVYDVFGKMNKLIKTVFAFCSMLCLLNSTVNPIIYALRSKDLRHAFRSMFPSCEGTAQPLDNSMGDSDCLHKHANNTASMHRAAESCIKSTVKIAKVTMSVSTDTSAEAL

Assay [13] has the same target. Briefly: Agonist activity at rat cerebellar membrane cannabinoid CB1 receptor assessed as [35S]GTPgammaS binding relative to control. The format is functional. Summed up:
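[35S]GTPγS binding in rat cerebellar membranes, test compound alone at a single concentration. Read-out is % of basal binding, mean (range), n = 2.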

Assay [14] deals with T2, Monoglyceride lipase. Briefly: Reversible inhibition of human recombinant MAGL using 2-arachidonoylglycerol substrate assessed as arachidonic acid after 10 mins by HPLC analysis.

Cannabinoid receptor 2 (Homo sapiens), sequence (P34972 whole entry): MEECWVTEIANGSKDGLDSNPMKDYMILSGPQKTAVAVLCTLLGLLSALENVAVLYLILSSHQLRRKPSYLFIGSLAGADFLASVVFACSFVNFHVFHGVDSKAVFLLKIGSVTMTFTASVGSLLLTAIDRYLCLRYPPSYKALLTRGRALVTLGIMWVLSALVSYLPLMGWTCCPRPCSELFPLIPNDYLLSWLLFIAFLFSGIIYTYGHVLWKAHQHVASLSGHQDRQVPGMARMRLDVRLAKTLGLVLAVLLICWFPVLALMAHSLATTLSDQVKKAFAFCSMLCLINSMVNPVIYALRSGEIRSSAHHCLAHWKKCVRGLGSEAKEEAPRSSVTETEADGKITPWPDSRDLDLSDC

As for `O=C(ON1C(=O)CCC1=O)N1CCC(=C2c3ccc(Cl)cc3CCc3cccnc32)CC1`, the inhibition in assay [1] came to 12%. For the same molecule, the IC50 in assay [2] turned out to be 2570 nM.
With `O=C(N1CCC(=C2c3ccc(Cl)cc3CCc3cccnc32)CC1)n1ccnc1`, the inhibition in [1] was found to be 7%. For the same molecule, the inhibition result in [3] is “inactive”.
For the molecule `O=C(N1CCC(C(c2ccc3c(c2)OCO3)c2ccc3c(c2)OCO3)CC1)n1cncn1`, the IC50 in assay [2] worked out at 0.36 nM.
For `CCOC(=O)N1CCC(=C2c3ccc(Cl)cc3CCc3cccnc32)CC1`, the inhibition in assay [1] is 11%. The inhibition entry in assay [3] was “inactive”.
Consider `O=C(N1CCC(=C2c3ccc(Cl)cc3CCc3cccnc32)CC1)n1cncn1`, for which the IC50 in [4] was 257 nM; in assay [7], 309 nM; in [8], 1780 nM; in assay [9], 7240 nM; in assay [10], 224 nM; in assay [2], 46 nM. The IC50 in assay [14] was 209 nM. The Activity stood at 101% in [5], 80% in assay [12] and 90% in assay [13]. Further, the Kb in assay [6] is 155 nM. Moreover, the inhibition result in assay [11] is “inactive”.
With `O=C(Oc1ccc([N+](=O)[O-])cc1)N1CCC(=C2c3ccc(Cl)cc3CCc3cccnc32)CC1`, the inhibition in assay [1] was 6%; in assay [3], 27%.
With `CN(C(=O)N1CCC(=C2c3ccc(Cl)cc3CCc3cccnc32)CC1)C1CCCCC1`, the inhibition entry in [1] and in assay [3] was “inactive” throughout.
For `O=C(OC(C(F)(F)F)C(F)(F)F)N1CCC(=C2c3ccc(Cl)cc3CCc3cccnc32)CC1`, the inhibition in assay [1] came to 15%. Moreover, the half-inhibitory concentration (IC50) in assay [2] was 645 nM.
Consider `O=C(N1CCC(=C2c3ccccc3C=Cc3ccccc32)CC1)n1cncn1`, for which the Kb in assay [6] was 316 nM. In addition, the IC50 stood at 750 nM in assay [8], 6910 nM in [9] and 47 nM in [2]. Moreover, the inhibition result in assay [11] is “inactive”.
`O=C(N1CCC(=C2c3ccc(Cl)cc3CCc3cccnc32)CC1)n1nnc2ccccc21`: the inhibition in [1] was determined as 22%. Also, in assay [2], the IC50 was 208 nM.
In the case of `O=C(Oc1ccc([N+](=O)[O-])cc1[N+](=O)[O-])N1CCC(=C2c3ccc(Cl)cc3CCc3cccnc32)CC1`, the inhibition in [1] was 14%. For the same molecule, in assay [3], the inhibition result was “inactive”.
For `O=C(NC1CCCCC1)N1CCC(=C2c3ccc(Cl)cc3CCc3cccnc32)CC1`, in that order: 9% and “inactive”.
On the same counts, the results for `O=[N+]([O-])c1ccc(SC(=S)N2CCC(=C3c4ccc(Cl)cc4CCc4cccnc43)CC2)c([N+](=O)[O-])c1` are 12% and 14%.
For `CN(C(=O)N1CCC(=C2c3ccc(Cl)cc3CCc3cccnc32)CC1)c1ccccc1`, in that order: 11% and “inactive”.
As to `O=C(N1CCC(=C2c3ccc(Cl)cc3CCc3cccnc32)CC1)n1nnc2ncccc21`, the inhibition in assay [1] was 30%. Besides, the IC50 in assay [2] was 98 nM.
